# From PubChem
# Scp-1 inhibitor – inhibitors of human Scp-1 phosphatase. AID 493091. Q9GZU7. 340,000 tested, 0.88% active. inhibition, % at 20 µM. Recombinant Scp1, phosphopeptide, malachite green phosphate absorbance;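 active = inhibition above about 50% at 20 µM, limit read from the data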;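 note: plate controls were DMSO wells with enzyme for no effect and wells lacking enzyme for full effect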
#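 System: truncated SCP-1 phosphatase (76-261aa); medium: Tris acetate buffer pH 5.5 with MgCl2 and Tween-20; incubation: 45 min room-temperature reaction, 5 min colour, 30 min stabiliser; compound: single 20 µM dose, 1% DMSO; reagent: Phosphorylated 17-residue peptide substrate; read-out: % inhibition at 20 µM; technique: colorimetric free-phosphate detection, absorbance 630 nm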
# DNMT1 block – blocks human DNA methyltransferase DNMT1. P26358. DNMT1 molecular beacon, Hinp1I cleavage, fluorescence. inhibition (reported as % activation of signal), % at 10 µM. 360,000 tested, 0.83% active. AID 588458; in the data active = inhibition above about 50%
# Rpn11 inh – blocks the human proteasome subunit Rpn11 | O00487 | human 26S proteasome, Ub4-pepOG fluorescence polarization; 20S core pre-blocked with epoxomicin | inhibition, % at 20 µM | 360,000 tested, 0.59% active | AID 588493;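 active = inhibition at 20 µM, scaled to each plate's controls, above about 33%, limit read from the data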
# SUMO1 PPI mod – modulators of human SUMO1-mediated protein-protein interactions | SUMO1 binding to a labelled peptide, TR-FRET, 1 h | inhibition, % at 20 µM | 360,000 tested, 0.33% active | P63165; in the data active = inhibition above about 37%
# STEP inh – STEP (human) phosphatase inhibition | inhibition, % at 20 µM | recombinant STEP, OMFP fluorogenic substrate, fluorescence | AID 588621 | 360,000 tested, 0.25% active;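 active = inhibition at 20 µM, scaled per plate between control wells, above about 37%, limit read from the data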;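 note: 0% = DMSO with enzyme and substrate and 100% = substrate only without enzyme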
# Target sequence (P54829 whole entry, looked up): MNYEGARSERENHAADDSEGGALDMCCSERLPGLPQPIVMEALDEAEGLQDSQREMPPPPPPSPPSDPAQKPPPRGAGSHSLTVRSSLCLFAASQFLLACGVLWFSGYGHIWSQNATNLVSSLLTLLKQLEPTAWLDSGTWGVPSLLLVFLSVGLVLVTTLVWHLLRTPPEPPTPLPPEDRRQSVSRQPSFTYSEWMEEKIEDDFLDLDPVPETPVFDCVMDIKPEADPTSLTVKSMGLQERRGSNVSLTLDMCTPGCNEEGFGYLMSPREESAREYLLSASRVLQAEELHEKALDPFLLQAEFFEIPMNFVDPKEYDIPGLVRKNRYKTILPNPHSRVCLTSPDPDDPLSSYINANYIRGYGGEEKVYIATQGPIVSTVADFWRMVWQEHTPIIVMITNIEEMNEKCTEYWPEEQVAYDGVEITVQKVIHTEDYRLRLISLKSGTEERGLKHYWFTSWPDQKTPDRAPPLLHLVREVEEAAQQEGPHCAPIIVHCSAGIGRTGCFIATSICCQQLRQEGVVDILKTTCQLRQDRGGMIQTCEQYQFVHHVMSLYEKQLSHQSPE
#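 Assay system: isolated STEP enzyme / Timing: 20 min at room temperature, dark / Doses: 20 µM, 1% DMSO / Technique: fluorescence intensity, excitation 480 nm, emission 540 nm / Reagent: fluorogenic phosphatase substrate OMFP at 25 µM final / Measure: percent inhibition scaled to no-enzyme and uninhibited-enzyme controls, plate-pattern corrected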
# LMPTP block – LMPTP (human) inhibition | inhibition, % at 20 µM | AID 651560 | recombinant LMPTP-A, OMFP fluorogenic substrate, fluorescence intensity | 360,000 tested, 0.22% active | P24666;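 active = compounds that cut the enzyme signal by at least half of the control window in the single-dose screen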;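 note: plate controls were DMSO wells with enzyme plus substrate for no effect and substrate without enzyme for full effect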
#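 Test system – LMPTP-A phosphatase enzyme · Quantity – 0.625 nM LMPTP-A final · Reagent – OMFP substrate, 400 µM final · Dosing – one test concentration per compound, 20 µM, with 3% DMSO overall · Timing – 50 min enzyme reaction at room temperature, protected from light · Detection – fluorescence intensity · Controls – substrate-only low control, DMSO enzyme-plus-substrate high control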
# Active calls of the source: *; i = inactive; . = no result shown; + = active, no number; ! = not confirmed by another sample. Hits are enriched below; roughly 2.3% of the tested compounds scored in any of these assays.
SMILES,Scp-1 inhibitor,DNMT1 block,Rpn11 inh,SUMO1 PPI mod,STEP inh,LMPTP block
c1ccc(-c2nc(NC3CCCC3)c3ccccc3n2)cc1,-1,1,9,1,-4,62*
Cc1ccc2oc(Nc3nc(-c4ccccc4)cc(=O)[nH]3)nc2c1,96*,.,.,.,.,.
CN(CC1COc2ccccc2O1)C(=O)c1ccc(Cl)c(S(=O)(=O)N2CCCCCC2)c1 (stereo unspecified),-7,-1,5,1,1,-3
COc1ccc(CNC(=O)C(C)Sc2nc3ccccc3c(=O)n2CC2CCCO2)cc1 (stereo unspecified),-7,4,-10,-2,1,0
COc1ccc(-c2csc(NC(=S)NC(=O)/C=C/c3ccco3)n2)cc1OC,-3,-8,33,58*,5,1
O=S(=O)(NCc1ccc(F)cc1)c1ccc(-n2cnnn2)cc1,20,-1,7,1,0,-1
Cc1cc(O)c2c(c1O)C(=O)[C@]13C(=C2O)C(=O)[C@@H]2[C@@H](O)[C@H]1[C@@H]1[C@H](O)[C@H]3C(=O)C3=C(O)c4c(O)cc(C)c(O)c4C(=O)[C@]312,58*,95*,49*,103*,43*,88*
CC(=O)NC(CC(=O)OCC(=O)N1CCc2ccccc21)c1ccccc1 (stereo unspecified),-4,3,0,1,1,-1
CCc1nnc(NC(=O)CSc2sc3c(O)cc(=O)[nH]c3c2C#N)s1,95*,83*,61*,40*,33,32
Cc1c(Br)c(O)c(Br)c(O)c1/C=N/n1c(-c2ccccc2)n[nH]c1=S,90*,1,9,11,1,-1
O=c1cc(CSc2nc(NCc3ccccc3)c3ccccc3n2)nc2ccc(Cl)cn12,1,-2,-1,-15,0,53*
CCc1ccc(C(C(=O)NC2CCCCC2)N(C(=O)c2csnn2)C2CC2)cc1 (stereo unspecified),-4,1,-8,-3,0,0
COc1ccc(NC(=O)/C=C/c2ccccc2)c([N+](=O)[O-])c1,-10,3,-1,-10,2,0
COCCNc1nc(NCc2cc(-c3ccc(OC)cc3)no2)c2sccc2n1,.,-7,1,7,2,57*
N#CC(C(=O)Nc1cccc(Cl)c1)=C1Nc2ccccc2N1,0,7,-7,62*,0,-1
CCOC(=O)c1sc(NC(=O)Nc2ccccc2F)nc1C,-5,4,-5,-1,2,-1
CCOc1cc(/C=C2\C(=N)N3N=C(S(=O)(=O)CC)SC3=NC2=O)ccc1OC(=O)c1ccco1,14,8,35,3,-1,0
CC1=NOC(=O)/C1=C\c1ccc(-c2cccc(Cl)c2)o1,-4,57*,8,40*,8,4
CC1=NOC(=O)/C1=C\c1ccc(-c2ccccc2Br)o1,-3,52*,12,30,3,5
CN(C)CCNC(=O)c1c(NC(=O)c2ccccc2)sc2c1CCCC2,-6,-5,-4,1,1,5
CC(=O)Oc1cc(C(=O)OCC(=O)NC23CC4CC(CC(C4)C2)C3)cc(OC(C)=O)c1OC(C)=O,70*,16,8,9,2,22
NC1=NC2(CCN(Cc3ccccc3)CC2)n2c(nc3ccccc32)N1,-7,3,0,-4,2,49*
CN1/C(=C\C(=O)c2cccnc2)C(C)(C)c2ccccc21,-8,-3,1,-6,0,-1
COc1cc([N+](=O)[O-])ccc1NC(=O)COC(=O)c1ccc(NC(N)=O)cc1,-5,3,-6,45*,2,19
COc1cc(/C=C2\SC(=S)N(NC(=O)c3cccc(O)c3)C2=O)ccc1O,-22,0,.,6,-2,4
SMILES,Scp-1 inhibitor,DNMT1 block,Rpn11 inh,SUMO1 PPI mod,STEP inh,LMPTP block
CC(=O)Nc1cc(C(=O)O)ccc1S(=O)(=O)c1ccc(C)cc1,25,3,-2,-1,-8,1
CC1(C)C[C@H]2C3=CCC4[C@@]5(C)CC[C@H](O)[C@](C)(CO)C5CC[C@@]4(C)[C@]3(C)C[C@H]3O[C@@H]1[C@H](O)[C@]32CO (stereo partly specified),-4,5,4,47*,-3,-1
COc1ccc(N(CC(=O)NCCSC2CCCCC2)S(C)(=O)=O)c(OC)c1,-6,-1,-4,-1,-3,-1
COc1ccccc1C(=O)Nc1ccc2c(c1)nc1n2CCN(C2CCCCC2)C1,-3,60*,20,3,2,21
OC(COCC1COc2ccccc2O1)CN1CCN(c2ccccc2)CC1 (stereo unspecified),3,-1,-8,-1,-1,-1
CCCCn1c(N)c(N(CCOC)C(=O)c2ccc(-c3ccc(C(C)=O)cc3)o2)c(=O)[nH]c1=O,1,0,0,-19,1,1
CCN1/C(=C/c2ccc3cc(C)ccc3[n+]2CC)Sc2ccccc21,32,21,.,-124,11,72*
COc1ccccc1NC(=O)c1sc2nc(-c3ccco3)ccc2c1N,-9,-6,42*,9,2,4
COc1cc(-c2cccs2)cc(=O)c2c(C)oc(C)c12,-4,71*,-10,13,2,3
C#Cc1ccc([C@@H]2C=C(C(=O)N3CCN(Cc4ccc5c(c4)OCO5)CC3)O[C@H](OCCCCO)C2)cc1,2,-8,-1,-3,2,0
O=C1c2ccccc2C(=O)c2c(O)c(O)cc(O)c21,76*,79*,-28,36,24,66*
Nn1c(SCC(=O)Nc2c(F)cc(F)cc2Br)nnc1C1CCCCC1,0,-46,-3,46*,4,0
C=CCSc1nnc(NC(=O)c2ccc(Cl)nc2)s1,-4,2,-4,1,-3,0
N[C@@H](Cc1cc(I)c(Oc2ccc(O)c(I)c2)c(I)c1)C(=O)O,27,77*!,59*!,40*!,-3,32
CC1CCN(c2ccc3c(c2)S(=O)(=O)c2cccc(C(=O)NCc4ccc(F)cc4)c2C3=O)CC1,-8,46,14,-4,-71,-1
Cc1c(N2C(=O)c3ccc4c5c(ccc(c35)C2=O)CC4)c(=O)n(-c2ccccc2)n1C,65*,90*,-16,-5,7,52*
O=C(/C=C/c1ccco1)Nc1cccc2cccnc12,1,63*,-94,28,2,50*
COc1cc(CN2CCN(C(C)C)C(CCO)C2)ccc1OCc1ccccc1 (stereo unspecified),-1,-30,-3,0,-1,-1
Nc1nnc(SCCCC(=O)c2ccc(Br)cc2)s1,5,2,7,43*,0,0
O=C(O)C(C1CCCCC1)C1(O)CCCC1 (stereo unspecified),3,0,2,-1,2,2
C=C1CCN(C(CC(C)C)C(=O)OC)S(=O)(=O)c2ccccc21 (stereo unspecified),1,0,5,-3,-2,0
COc1ccc(N2CC(C(=O)N[C@@H](C)C(=O)NCc3ccccc3OC)CC2=O)cc1 (stereo partly specified),6,-1,3,0,-1,-1
Cn1c(SCC(=O)Nc2ccc3nc(SCC(=O)N4CCCC4)sc3c2)nnc1-c1ccccc1,102*,.,.,.,.,.
COc1ccc(-c2nc3ccc(C)cn3c2NCc2ccccc2)cc1SC1CCCCC1,20,60*,7,-3,6,4
